Results: ChEMBL document CHEMBL3352635 (Bioorg Med Chem Lett, 2014)

What was measured:
in vivo [1] = settings: Sprague-Dawley, rat, plasma, po, 10 mg/kg
in vivo [2] = settings: Sprague-Dawley, rat, plasma, po, 10 mg/kg; remark: listed apart in the source
in vivo [3] = settings: Sprague-Dawley, rat, po, 10 mg/kg
in vivo [4] = settings: Sprague-Dawley, rat, po, 10 mg/kg; remark: listed apart in the source
in vivo [5] = settings: Sprague-Dawley, rat, plasma, po, 10 mg/kg; remark: listed apart in the source
Rattus norvegicus [6] = experiment: Toxicity in rat assessed as gastric lesion and ulcer area at 200 mg/kg, po after 5 hrs; format: organism-based, Stomach; design: dose 200 mg/kg, route oral; settings: in vivo
[7] = AUC in Sprague-Dawley rat at 30 mg/kg, po; format: ADME, organism-based; design: dose 30 mg/kg, route oral; settings: plasma
Summary of the method: (§1)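 Plasma parent-drug concentration followed over time up to 8 h. AUC in µg*h/mL from the concentration–time profile. Cmax and Tmax taken from the profile.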

[8] = AUC in Wistar rat at 30 mg/kg, po; format: ADME, organism-based; design: dose 30 mg/kg, route oral; settings: plasma
Summary of the method: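 Single oral dosing in Wistar rats to compare […]. Aspirin at 30 mg/kg or the prodrug at 44.83 mg/kg (equimolar to 30 mg/kg aspirin). Plasma aspirin measured over time. AUC in µg*h/mL.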

Rattus norvegicus [9] = experiment: Antiplatelet activity in Sprague-Dawley rat assessed as inhibition of TXB2 formation at 30 mg/kg, po od after 7 days by EIA relative to vehicle-treated control; format: functional; settings: 168 h
Summary of the method: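 Sprague–Dawley rats dosed orally once daily for 7 days with aspirin 30 mg/kg or prodrug 44.82 mg/kg (equimolar), with vehicle 1 ml/kg as control. Serum TXB2 levels estimated. Inhibition expressed as % reduction versus vehicle.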

[10] = Metabolic stability in simulated gastric fluid assessed as compound remaining at pH 1.2 after 10 mins by HPLC analysis; format: ADME; settings: read-out: Stability
Summary of the method: (§2)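 Compounds incubated at 37 °C in simulated gastric fluid (pH 1.2), simulated intestinal fluid (pH 6.8) or 100% human plasma for up to 180 min. […] Half-life estimated from the decay.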

[11] = Metabolic stability in simulated gastric fluid assessed as compound remaining at pH 1.2 after 180 mins by HPLC analysis; format: ADME; settings: read-out: Stability
Summary of the method: as §2

[12] = Metabolic stability in simulated gastric fluid assessed as compound remaining at pH 1.2 after 60 mins by HPLC analysis; format: ADME; settings: read-out: Stability
Summary of the method: as §2

[13] = Metabolic stability in simulated gastric fluid assessed as compound remaining at pH 1.2 after 30 mins by HPLC analysis; format: ADME; settings: read-out: Stability
Summary of the method: as §2

[14] = Metabolic stability in simulated gastric fluid assessed as compound remaining at pH 1.2 after 120 mins by HPLC analysis; format: ADME; settings: read-out: Stability
Summary of the method: as §2

[15] = Metabolic stability in simulated gastric fluid assessed as compound remaining at pH 1.2 measured immediately by HPLC analysis; format: ADME; settings: read-out: Stability
Summary of the method: as §2

[16] = Half life in simulated gastric fluid at pH 1.2 by HPLC analysis; format: ADME
Summary of the method: as §2

[17] = Metabolic stability in simulated gastric fluid assessed as compound remaining at pH 1.2 after 15 mins by HPLC analysis; format: ADME; settings: read-out: Stability
Summary of the method: as §2

[18] = Metabolic stability in simulated gastric fluid assessed as compound remaining at pH 1.2 after 5 mins by HPLC analysis; format: ADME; settings: read-out: Stability
Summary of the method: as §2

[19] = AUC in Sprague-Dawley rat at 44.83 mg/kg, po; format: ADME, organism-based; design: dose 44.83 mg/kg, route oral; settings: plasma
Summary of the method: as §1

remaining at 10 min [10] [%] | remaining at 3 h [11] [%] | remaining at 1 h [12] [%] | remaining at 0.5 h [13] [%] | remaining at 2 h [14] [%] | remaining at 0 min [15] [%] | half-life [16] [h] | remaining at 0.25 h [17] [%] | remaining at 5 min [18] [%] | SMILES | other results
– | – | – | – | – | – | – | – | – | COc1ccc2cc([C@H](C)C(=O)O)ccc2c1 [NAPROXEN] | Cmax at 8 h (in vivo [1]): < 15000 ng/mL; Cmax at 4 h (in vivo [2]): > 20000 ng/mL; Cmax at 0.25 h (in vivo [3]): 55000 ng/mL; Tmax (in vivo [4]): 0.25 h; Cmax at 2 h (in vivo [5]): > 30000 ng/mL
– | – | – | – | – | – | – | – | – | CC(=O)Oc1ccccc1C(=O)O [ASPIRIN] | Activity (Rattus norvegicus [6]): 93 mm2; AUC [7]: 91100 ng·h/mL; AUC [8]: 437000 ng·h/mL; inhibition in vivo at 30 mg/kg (Rattus norvegicus [9]): 76%
96 | 71 | 87 | 87 | 80 | 100 | > 3 | 87 | 98 | CCCCC(OC(=O)[C@@H](C)c1ccc2cc(OC)ccc2c1)O[N+](=O)[O-] (stereo partly drawn) | –
90 | 7 | 51 | 62 | 39 | 100 | 1 | 74 | 94 | CCC(OC(=O)[C@@H](C)c1ccc2cc(OC)ccc2c1)O[N+](=O)[O-] (stereo partly drawn) | –
– | – | – | – | – | – | – | – | – | CCCC(OC(=O)c1ccccc1OC(C)=O)O[N+](=O)[O-] (stereo not drawn) | AUC [19]: 73500 ng·h/mL
